The record followed here is ChEMBL document CHEMBL5385953, “Antiviral Rotenoids and Isoflavones Isolated from Millettia oblata ssp. teitensis” (J Nat Prod, 2024).

In series [1] the test system is HEp-2. Kind of series: Cytostatic activity against human HEp-2 cells assessed as poor cell staining at 4.0 uM measured after 3 days by CellTiter 96 aqueous one solution assay. It counts as functional, cell-based. The settings on record: time 3.0 day.
The nature of series [2]: Selectivity index, ratio of CC50 for human HEp-2 cells to IC50 for Human respiratory syncytial virus infected in human HEp-2 cells. In kind it is toxicity, cell-based. The settings on record: read-out: Ratio CC50/IC50.
The subject of series [3] is HEp-2. Kind of series: Cytotoxicity against human HEp-2 cells measured after 3 days by CellTiter 96 aqueous one solution assay (Rvb >100 microM). It counts as functional. The settings on record: HEp-2, 72 h, time 3 day.
For series [4], the system named is HEp-2. Kind of series: Cytostatic activity against human HEp-2 cells assessed as poor cell staining at 20 uM measured after 3 days by CellTiter 96 aqueous one solution assay. In kind it is functional, cell-based. The settings on record: time 3.0 day. In short, it runs like this: (§1)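 Compound-treated HEp-2 cells (grown in DMEM with 8% fetal calf serum and 292 μg/mL L-glutamine) were examined by microscopy alongside the tetrazolium viability assay. Cytostatic effects were scored as poor cell proliferation, altered cell shape or poor cell staining.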

Series [5] relates to HEp-2. Kind of series: Cytostatic activity against human HEp-2 cells assessed as poor cell staining at 4.0 to 100 uM measured after 3 days by CellTiter 96 aqueous one solution assay. In kind it is functional, cell-based. The conditions noted are these: dose 4-100 µM, time 3.0 day.
Series [6] relates to HEp-2. The experiment in a line: Cytostatic activity against human HEp-2 cells assessed as poor cell proliferation at 100 uM measured after 3 days by CellTiter 96 aqueous one solution assay. In kind it is functional, cell-based. The settings on record: time 3.0 day. In a few lines: as §1
Series [7] deals with HEp-2. Kind of series: Cytostatic activity against human HEp-2 cells assessed as poor cell staining at 100 uM measured after 3 days by CellTiter 96 aqueous one solution assay. It counts as functional, cell-based. The settings on record: time 3.0 day.
The subject of series [8] is HEp-2. The experiment in a line: Cytostatic activity against human HEp-2 cells assessed as poor cell staining at 0.8 to 4.0 uM measured after 3 days by CellTiter 96 aqueous one solution assay. It counts as functional, cell-based. The settings on record: dose 0.8-4 µM, time 3.0 day. In a few lines: as §1

The structures appear in SMILES notation. Calls of active or inactive are those of the source. The calls are words filed in the database; no cut-off is given here.

Take `COc1cc2c(cc1OC)[C@@H]1C(=O)c3ccc4c(c3O[C@@H]1CO2)C=CC(C)(C)O4` [DEGUELIN]: the outcome in series [1] was Active. The selectivity ratio in series [2] was found to be 61.6.
As usually defined, the CC50 is the concentration giving 50% cytotoxicity. With `COc1c(O[C@@H]2O[C@H](CO[C@H]3O[C@H](C)[C@@H](O)[C@H](O)[C@@H]3O)[C@@H](O[C@@H]3O[C@H](CO[C@H]4O[C@H](C)[C@@H](O)[C@H](O)[C@@H]4O)[C@@H](O)[C@H](O)[C@H]3O)[C@H](O)[C@H]2O)cc2c(=O)c(-c3ccc4c(c3)OCO4)coc2c1OC`, in series [3], the CC50 was > 100 µM.
As for `COc1ccc2c(c1)O[C@@H]1COc3c(cc(OC)c4c3OCO4)[C@@H]1C2=O`, the CC50 in series [3] is > 100 µM.
Regarding `COc1ccc2c(c1)O[C@@H]1COc3cc4c(cc3[C@]1(O)C2=O)OCO4`, the result in series [4] was Active.
On to `COc1ccc2c(c1)O[C@@H]1COc3cc(OC)c(OC)cc3[C@]1(O)C2=O`, for which the result in series [4] was Active.
For `COc1ccc2c(c1)O[C@@H]1COc3cc4c(cc3[C@@H]1C2=O)OCO4`, the CC50 in series [3] was > 100 µM.
On to `COc1ccc2c(=O)c(-c3cc4c(cc3OC)OCO4)coc2c1`, for which the outcome in series [4] was Active.
Turning to `COc1cc2c(cc1OC)C(=O)[C@@]1(O)c3cc4c(cc3OC[C@H]1O2)OCO4`, the CC50 in series [3] was > 100 µM.
As for `CC(C)=CCOc1ccc(-c2coc3c4c(ccc3c2=O)OC(C)(C)C=C4)cc1`, the outcome in series [5] was Active. Besides, in series [3], the CC50 is > 100 µM. Besides, the selectivity ratio in series [2] is > 47.6.
Regarding `COc1cc2c(cc1-c1coc3cc(O)ccc3c1=O)OCO2` [CUNEATIN], in series [3], the CC50 is > 100 µM.
As to `NC(=O)c1ncn([C@@H]2O[C@H](CO)[C@@H](O)[C@H]2O)n1` [RIBAVIRIN], the outcome in series [6] was Active. In addition, the CC50 in series [3] is > 100 µM.
For `COc1ccc2c(=O)c(-c3cc(OC)c4c(c3OC)OCO4)coc2c1`, the CC50 in series [3] is > 100 µM.
The compound `COc1cc2c(cc1-c1coc3c4c(c(OC)cc3c1=O)OC(C)(C)C=C4)OCO2` [ICHTHYNONE] came in with a cytotoxic concentration (CC50) in series [3] of 91 µM. Moreover, the outcome in series [4] was Active.
In the case of `CC(C)=CCOc1ccc(-c2coc3c4c(cc(O)c3c2=O)OC(C)(C)C=C4)cc1`, in series [7], the outcome was Active. For the same compound, in series [3], the CC50 was > 100 µM.
Take `COc1cc2c(cc1OC)[C@]1(O)C(=O)c3ccc4c(c3O[C@@H]1CO2)C=CC(C)(C)O4`: in series [8], the result was Active.
For `CC1(C)C=Cc2c(ccc3c(=O)c(-c4ccc5c(c4)OCO5)coc23)O1`, the CC50 in series [3] is > 100 µM.
